Calls of active or inactive are those of the source. The rule behind the calls is not given here.
Key:
Nucleic Acid [1] = test: Binding affinity to Escherichia coli pBR322 assessed as DNA interstand cross link at 0.2 mM after 2 hrs by agarose gel electrophoresis in presence of 5 equiv of Et3P; type: nucleic-acid assay
How it was run: (§1)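 EcoRI-linearized pBR322 plasmid DNA, N2-deaerated 15 min, mitomycin added from DMSO stock (final 0.1–0.2 mM) with nucleophile (GSH, Et3P or L-DTT, 5 equiv) from DMSO stock; incubated room temperature 2 h. DNA phenol/CHCl3-extracted, EtOH-precipitated, resuspended in 10 mM Tris/1 mM EDTA pH 8.0. Run on denaturing 1.2% alkaline agarose gel (40 mM NaOH, 1 mM EDTA), neutralized, stained, bands quantified.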

Nucleic Acid [2] = test: Binding affinity to Escherichia coli pBR322 assessed as DNA interstand cross link at 0.2 mM after 2 hrs by agarose gel electrophoresis in presence of 5 equiv of L-ditiothreitol; type: nucleic-acid assay; how it was run: as §1
Nucleic Acid [3] = test: Binding affinity to Escherichia coli pBR322 assessed as DNA interstand cross link at 0.2 mM after 2 hrs by agarose gel electrophoresis in presence of 5 equiv glutathione; type: nucleic-acid assay; how it was run: as §1
[4] = Activation of the compound assessed as half life at 10 Equiv of Et3P by HPLC and TLC method; type: physicochemical
How it was run: (§2)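 Mitomycin at 0.03 mM final in buffered methanolic solution (0.1 M Tris-HCl, effective 'pH' 7.4), 25 °C, with added nucleophile (final 0.06–1.5 mM). Followed by UV–vis (200–600 nm) at ~373 nm, with mitosene products at ~313 nm, for more than two half-lives. Runs in duplicate and averaged. End-point 'pH' checked, mixtures analysed by HPLC and TLC against authentic samples.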

[5] = Activation of the compound assessed as half life at 20 Equiv of Et3P by HPLC and TLC method; type: physicochemical; how it was run: as §2
Nucleic Acid [6] = test: Binding affinity to Escherichia coli pBR322 assessed as DNA interstand cross link at 0.1 mM after 2 hrs by agarose gel electrophoresis in presence of 5 equiv of Et3P; type: nucleic-acid assay
How it was run: (§3)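 EcoRI-linearized pBR322 plasmid DNA, deaerated with N2 for 15 min. Mitomycin (0.1–0.2 mM final, from 5 mM DMSO stock) and nucleophile (Et3P, L-DTT or GSH, 5 equiv, 0.5 mM final) added, then incubated 2 h at room temperature. Concentration scan with Et3P over […]. DNA extracted with phenol/chloroform and ethanol-precipitated, run on denaturing 1.2% alkaline agarose gel (40 mM NaOH, 1 mM EDTA), neutralised, stained, bands quantified.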

Nucleic Acid [7] = test: Binding affinity to Escherichia coli pBR322 assessed as DNA interstand cross link at 0.1 mM after 2 hrs by agarose gel electrophoresis in presence of 5 equiv of L-ditiothreitol; type: nucleic-acid assay; how it was run: as §3
Nucleic Acid [8] = test: Binding affinity to Escherichia coli pBR322 assessed as DNA interstand cross link at 0.05 to 0.25 mM after 2 hrs by agarose gel electrophoresis in presence of 5 equiv of Et3P; type: nucleic-acid assay; how it was run: as §3
[9] = Stability of the compound measured after 5 days by HPLC and TLC method; type: physicochemical; settings: read-out: Stability
How it was run: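 Mitomycin at 0.03 mM final in buffered methanolic solution (0.1 M Tris-HCl, effective 'pH' 7.4), 25 °C, […]. Followed by UV–vis (200–600 nm) at ~373 nm. Runs in duplicate and averaged. HPLC and TLC analysis at the end.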

[10] = Stability of the compound at 10 Equiv of L-ditiothreitol after 3 days by HPLC and TLC method; type: physicochemical; settings: read-out: Stability; how it was run: as §2
[11] = Stability of the compound at 20 Equiv L-ditiothreitol measured after 3 days by HPLC and TLC method; type: physicochemical; settings: read-out: Stability; how it was run: as §2
[12] = Stability of the compound at 20 Equiv of glutathione measured after 3 days by HPLC and TLC method; type: physicochemical; settings: read-out: Stability; how it was run: as §2
[13] = Stability of the compound at 2 Equiv of Et3P measured after 5 days by HPLC and TLC method; type: physicochemical; settings: read-out: Stability; how it was run: as §2
[14] = Activation of the compound assessed as half life at 5 Equiv of Et3P by HPLC and TLC method; type: physicochemical; how it was run: as §2
[15] = Activation of the compound assessed as half life at 50 Equiv of Et3P by HPLC and TLC method; type: physicochemical; how it was run: as §2
Nucleic Acid [16] = test: Binding affinity to Escherichia coli pBR322 assessed as DNA interstand cross link at 0.1 mM after 2 hrs by agarose gel electrophoresis in presence of 5 equiv glutathione; type: nucleic-acid assay; how it was run: as §3
Nucleic Acid [17] = test: Binding affinity to Escherichia coli pBR322 assessed as DNA interstand cross link at 0.5 mM after 6 mins by agarose gel electrophoresis in presence of 20 equiv of Et3P; type: nucleic-acid assay
[18] = Activation of the compound assessed as half life at 40 Equiv of Et3P by HPLC and TLC method; type: physicochemical; how it was run: as §2
[19] = Stability of the compound at 50 Equiv of Et3P after 3 days by HPLC and TLC method; type: physicochemical; settings: read-out: Stability; how it was run: as §2
[20] = Stability of the compound at 20 Equiv of Et3P after 3 days by HPLC and TLC method; type: physicochemical; settings: read-out: Stability; how it was run: as §2
[21] = Stability of the compound at 10 Equiv of Et3P after 3 days by HPLC and TLC method; type: physicochemical; settings: read-out: Stability; how it was run: as §2
[22] = Stability of the compound at 10 Equiv of L-ditiothreitol after 5 days by HPLC and TLC method; type: physicochemical; settings: read-out: Stability; how it was run: as §2
[23] = Stability of the compound at 20 Equiv of L-ditiothreitol after 5 days by HPLC and TLC method; type: physicochemical; settings: read-out: Stability; how it was run: as §2

Compound | half-life [4] | half-life [5] | Activity (Nucleic Acid [6]) | Activity (Nucleic Acid [7]) | remaining at 120 h [9] | remaining at 72 h [12] | Activity (Nucleic Acid [16]) | further results
CO[C@@]12[C@H](COC(N)=O)C3=C(C(=O)C(C)=C(N)C3=O)N1C[C@@H]1N[C@@H]12 | – | – | – | – | – | – | – | Activity (Nucleic Acid [1]): 3%; Activity (Nucleic Acid [2]): 2%; Activity (Nucleic Acid [3]): 2%
CO[C@@]12[C@H](COC(N)=O)C3=C(C(=O)C(C)=C(NC[C@H]4CC[C@@H](CNC5=C(C)C(=O)C6=C(C5=O)[C@@H](COC(N)=O)[C@@]5(OC)[C@H]7N[C@H]7CN65)SS4)C3=O)N1C[C@@H]1N[C@@H]12 | 6.24 h | 3.12 h | 83% | 77% | – | – | – | –
CO[C@@]12[C@H](COC(N)=O)C3=C(C(=O)C(C)=C(NCC4CCCCC(CNC5=C(C)C(=O)C6=C(C5=O)[C@@H](COC(N)=O)[C@@]5(OC)[C@H]7N[C@H]7CN65)SS4)C3=O)N1C[C@@H]1N[C@@H]12 (mixture of isomers) | 1.92 h | 1.2 h | 94% | 95% | < 10% | < 10% | 21% | Activity (Nucleic Acid [8]): Active; remaining at 72 h [10]: < 10%; remaining at 72 h [11]: < 10%; remaining at 120 h [13]: < 10%; half-life [14]: 5.52 h; half-life [15]: 0.48 h
CO[C@@]12[C@H](OC(N)=O)C3=C(C(=O)C(C)=C(NCC4CCCCC(CNC5=C(C)C(=O)C6=C(C5=O)[C@@H](OC(N)=O)[C@@]5(OC)[C@H]7N[C@H]7CN65)SSC(CNC5=C(C)C(=O)C6=C(C5=O)[C@@H](OC(N)=O)[C@@]5(OC)[C@H]7N[C@H]7CN65)CCCCC(CNC5=C(C)C(=O)C6=C(C5=O)[C@@H](OC(N)=O)[C@@]5(OC)[C@H]7N[C@H]7CN65)SS4)C3=O)N1C[C@@H]1N[C@@H]12 (stereo partly drawn) | – | 1.99 h | – | – | – | – | – | Activity (Nucleic Acid [17]): 35%; half-life [18]: 1.01 h
CO[C@@]12[C@H](COC(N)=O)C3=C(C(=O)C(C)=C(NCC(O)CCCCC(O)CNC4=C(C)C(=O)C5=C(C4=O)[C@@H](COC(N)=O)[C@@]4(OC)[C@H]6N[C@H]6CN54)C3=O)N1C[C@@H]1N[C@@H]12 (mixture of isomers) | – | – | 4% | 6% | < 10% | < 10% | 7% | remaining at 72 h [19]: < 10%; remaining at 72 h [20]: < 10%; remaining at 72 h [21]: < 10%; remaining at 120 h [22]: < 10%; remaining at 120 h [23]: < 10%
